Data taken from ChEMBL document CHEMBL3232797, “Targeting Staphylococcus aureus quorum sensing with nonpeptidic small molecule inhibitors” (J Med Chem, 2014).
Converted amounts (≈) assume the structure as drawn. The source made the active and inactive calls. The rule behind the calls is not given here.

Tests used:
[1] = test system: Staphylococcus aureus; test: Antimicrobial activity against Staphylococcus aureus RN6390B assessed as growth inhibition up to 100 uM after 18 hrs by spectrophotometry; type: functional, organism-based
In short: (§1)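 Staphylococci were grown at 37 °C with shaking in LB, Mueller–Hinton or CYGP broth, with or without test compound. Growth curves were followed as OD600 over 18 h.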

[2] = test system: Staphylococcus aureus; test: Inhibition of AIP-1-induced AgrC-I activation in Staphylococcus aureus RN6390B up to 100 uM after 55 mins by beta-lactamase reporter assay
In short: (§2)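 The reporter strain was S. aureus RN6390B (pRN6683) carrying agrP3::blaZ. It was grown overnight at 37 °C in CYGP with 5 μg/mL chloramphenicol, diluted 1/100, and grown to OD600 ≈ 0.4. Cells were exposed to AIP-1 (0.01 nM–10 μM) plus compound (0–100 μM) for 55 min at 37 °C, quenched with sodium azide, and read as β-lactamase activity by nitrocefin. Triplicates were run on ≥2 occasions, with IC50 fitted.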

[3] = test system: Staphylococcus aureus; test: Antimicrobial activity against Staphylococcus aureus RN6390B assessed as growth inhibition after 18 hrs by spectrophotometry; type: functional
[4] = Inhibition of AIP-1-induced AgrC-I activation in Staphylococcus aureus RN6390B after 55 mins by beta-lactamase reporter assay
In short: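 agrP3::blaZ reporter strain RN6390B (pRN6683) grown overnight at 37 °C in CYGP with 5 μg/mL chloramphenicol, diluted 1/100, grown with shaking to OD600 ≈ 0.4. Incubated with AIP-1 (0.01 nM to 10 μM) plus compounds (0–100 μM) for 55 min at 37 °C; quenched with sodium azide; β-lactamase read with nitrocefin. Triplicate, ≥2 independent occasions; IC50 fitted.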

[5] = test system: Staphylococcus aureus; test: Noncompetitive inhibition of AgrC-I in AIP-1-induced Staphylococcus aureus RN6390B at 25 to 100 uM after 55 mins by kinetic study; in short: as §2
[6] = test system: Staphylococcus aureus; test: Inhibition of Staphylococcus aureus adherence to human nasal squamous epithelial cells at 10 uM after 1 hr; type: functional, organism-based; settings: Epithelial cell
In short: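 Desquamated human nasal squamous epithelial cells, untreated or compound-treated, were incubated with S. aureus. Bound bacteria were counted per 100 nasal cells, as the mean of three experiments run in duplicate.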

[7] = test system: Staphylococcus aureus; test: Noncompetitive inhibition of AgrC-I in AIP-1-induced Staphylococcus aureus RN6390B assessed as reduction in maximum level of activation at 25 to 100 uM after 55 mins by kinetic study relative to control; in short: as §2
[8] = test system: Staphylococcus aureus; test: Antimicrobial activity against Staphylococcus aureus Newman in NMRI mouse septic arthritis model; type: functional, organism-based
In short: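 Mice were given test agent at 10 mg/kg body weight or PBS (control) and then challenged with S. aureus. Arthritis frequency and arthritic index were scored over a 10 day period.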

[9] = Iron-chelating activity at 50 uM by Chrome Azurol S […] assay; type: physicochemical
In short: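 Chrome azurol S (CAS) assay with compounds at 50 μM. Desferrioxamine (10 μM) served as positive control and MeCN as solvent control.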

[10] = test system: Staphylococcus aureus; test: Noncompetitive inhibition of AgrC-I in AIP-1-induced Staphylococcus aureus RN6390B at 5 to 25 uM after 55 mins by kinetic study; in short: as §2
[11] = test system: Staphylococcus aureus; test: Antimicrobial activity against Staphylococcus aureus USA300 assessed as growth inhibition at 100 uM after 18 hrs by spectrophotometry; type: functional, organism-based; in short: as §1

Structure (SMILES)	inhibition [2]	growth inhibition (GI) [1]	IC50 [4] [µM]	other results
CCCCC/C=C/CCC(=O)C1=C(O)COC1=O	–	–	22	MIC [3]: 50 µM (≈ 12.6 µg/mL)
CCCCCCCCCC(=O)CC(=O)O[C@H]1CCOC1=O	inactive	inactive	–	–
CCCCCCCCCC(=O)CC(=O)N[C@H]1CCOC1=O	–	–	22	inhibition [5]: Active
CCCCCC/C=C\CCCC(=O)C1=C(O)COC1=O	–	inactive	88	–
CCCCCCCCCCCCC/C(O)=C1/C(=O)N[C@@H](CCO)C1=O	–	–	14	MIC [3]: 12.5 µM (≈ 4.42 µg/mL)
CCCCCCCCCC(=O)CC(=O)N[C@@H]1CCOC1=O	–	–	37	MIC [3]: 100 µM (≈ 29.7 µg/mL)
CCCCCCCCCCC/C(O)=C1/C(=O)N[C@@H](CCO)C1=O	–	–	13	MIC [3]: 25 µM (≈ 8.14 µg/mL)
CCCCCCCCC/C(O)=C1/C(=O)N[C@@H](CCO)C1=O	–	–	42	MIC [3]: 100 µM (≈ 29.7 µg/mL); inhibition [6]: Active; fold change (FC) [7]: 10; Activity [8]: inactive; Activity [9]: Active
O=C1N[C@@H](CCO)C(=O)/C1=C(/O)Cc1ccc([N+](=O)[O-])cc1	inactive	inactive	–	–
CCCCCCCCCCCCCCCC(=O)C1=C(O)COC1=O	–	inactive	13	–
O=C1N[C@@H](CCO)C(=O)/C1=C(/O)CCCC1CCCCC1	inactive	inactive	–	–
CCCCCCCCCC(=O)C1=C(O)COC1=O	–	–	21	MIC [3]: 50 µM (≈ 12.7 µg/mL); Activity [9]: Not Active
CCC/C(O)=C1/C(=O)N[C@@H](CCO)C1=O	inactive	inactive	–	–
CCCCCCCCCCCC(=O)C1=C(O)COC1=O	–	–	6	MIC [3]: 25 µM (≈ 7.06 µg/mL); inhibition [10]: Active; Activity [9]: Not Active
CCCCCCCCC/C(O)=C1/C(=O)N[C@@H](C)C1=O	–	–	20	MIC [3]: 100 µM (≈ 26.7 µg/mL)
CCCCCCCCC/C(O)=C1\C(=O)CNC1=O	–	–	30	MIC [3]: 100 µM (≈ 25.3 µg/mL)
CCCCCCC/C(O)=C1/C(=O)N[C@@H](CCO)C1=O	–	inactive	42	growth inhibition (GI) [11]: inactive
CCCCCCCCCC/C(O)=C1/C(=O)N[C@@H](CCO)C1=O	–	–	10	MIC [3]: 50 µM (≈ 15.6 µg/mL)
CCCCCCCCC/C(O)=C1/C(=O)N[C@H](CCO)C1=O	–	inactive	28	–
CCCCCCCCCC(=O)CC(=O)N[C@H]1CCNC1=O	inactive	inactive	–	–
CCCCCC(=O)C1=C(O)COC1=O	–	inactive	–	Activity [9]: Not Active

The next lines start with results.

inhibition [2]	Structure (SMILES)	growth inhibition (GI) [1]	IC50 [4] [µM]	other results
inactive	CCCCCCCCCC(=O)CC(=O)N[C@H]1CC(=O)NC1=O	inactive	–	–
inactive	CCCCCCCCN(C)C(=O)CC(=O)N[C@H]1CCOC1=O	inactive	–	–
inactive	CCCCCCCCCC(=O)CC(=O)N[C@H]1CCC(=O)NC1=O	inactive	–	–
inactive	O=C(Cc1ccc([N+](=O)[O-])cc1)C1=C(O)COC1=O	inactive	–	–
inactive	O=C(COc1ccc(Br)cc1)C1=C(O)COC1=O	inactive	–	–
inactive	CCCCCCCCCC(=O)CC(=O)Nc1nccs1	inactive	–	–
inactive	CCCCCCCCCCCC(=O)N[C@H]1CCOC1=O	inactive	–	–
inactive	O=C(CCCc1ccccc1)CC(=O)N[C@H]1CCOC1=O	inactive	–	–
inactive	CCCCCCCCCC(=O)CC(=O)N[C@@H](CCO)C(=O)O	inactive	–	–
inactive	CCCCCCCCOC(=O)CC(=O)N[C@H]1CCOC1=O	inactive	–	–
inactive	CCCCCCCCCC(=O)CC(=O)C1=C(O)COC1=O	inactive	–	–
inactive	CCCCCCCCCC(=O)CC(=O)N[C@H]1CCSC1=O	inactive	–	–
inactive	O=C(CCCC1CCCCC1)CC(=O)N[C@H]1CCOC1=O	inactive	–	–
inactive	CCCC(=O)CC(=O)C1=C(O)COC1=O	inactive	–	–
inactive	CCCCCCCCCC(O)CC(=O)N[C@H]1CCOC1=O (stereo not given in full)	inactive	–	–
inactive	CCCCC/C=C/CCC(=O)CC(=O)N[C@H]1CCOC1=O	inactive	–	–
inactive	CC(C)CCCCCCC(=O)C1=C(O)COC1=O	inactive	–	–
inactive	CCCCCCCCNC(=O)CC(=O)N[C@H]1CCOC1=O	inactive	–	–
inactive	CCCCCCCCCC(=O)CC(N)=O	inactive	–	–
inactive	O=C(Cc1ccc(Br)cc1)C1=C(O)COC1=O	inactive	–	–
